According to ChEMBL document CHEMBL4725411, “A Phosphoramidate Strategy Enables Membrane Permeability of a Non-nucleotide Inhibitor of the Prolyl Isomerase Pin1” (ACS Med Chem Lett, 2020):
Activity calls are given as the source filed them. The calls are words filed in the database; no cut-off is given here.

Tests used:
[1] = molecular target: Peptidyl-prolyl cis-trans isomerase NIMA-interacting 1 (Homo sapiens, UniProt Q13526); test: Displacement of FITC-WFYpSPFLE from human Pin1 (45-163) catalytic domain by fluorescence polarization assay
[2] = system: PC-3; test: Inhibition of colony formation in human PC-3 cells; type: functional, cell-based
How it was run: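 PC3 cells treated at low density, colony formation scored. Mean of triplicate experiments, error as SD.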

[3] = Octanol/water partition coefficient, logP of compound; type: physicochemical
[4] = Prodrug conversion in human K562 cells assessed as cytosolic enzyme product of 1-R-phosphate after 5 hrs by UPLC-MS analysis; type: ADME, cell-based; conditions: k562, 5 h
How it was run: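 K562 cells exposed 5 h in serum-free medium, then washed extensively, centrifuged and extracted with ethyl acetate. Products quantified by UPLC-MS. DMSO solvent control subtracted as background. Average of duplicates with full range.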

[5] = Prodrug conversion in cell free extract; type: ADME
How it was run: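 Cell-free control run in medium without cells, then ethyl acetate extraction and UPLC-MS for the intermediate and the free phosphate.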

[6] = Prodrug release in human K562 cells assessed as 1R-phosphate binding to Pin1 at 25 uM after 5 hrs by Western blot based cellular thermal shift assay; type: ADME, cell-based; conditions: k562, 5 h
How it was run: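 K562 cells exposed to prodrug at 25 μM or 0.25% DMSO for 5 h, then heated across 38–60 °C and lysed. Soluble Pin1 measured by Western blot. Three independent experiments, error as SEM.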

[7] = Prodrug conversion in human MDA-MB-231 cells assessed as increase in Pin1 level mesured longer than 24 hrs; type: ADME, cell-based; conditions: mda-mb-231, 24 h
How it was run: (§1)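 MDA-MB-231 cells treated over a dose series for 72 h (longer than 24 h), with or without the Hint1 inhibitor TrpGc at 100 μM. Pin1 abundance at normal temperature used as the read-out.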

[8] = Prodrug conversion in human MDA-MB-231 cells assessed as increase in Pin1 level at 5 uM in presence of 100 uM TrpGc Hint1 inhibitor; type: ADME, cell-based; conditions: mda-mb-231, 5 µM; how it was run: as §1
[9] = Prodrug release in human MDA-MB-231 cells assessed as 1R-phosphate binding to Pin1 at 25 uM at fixed temperature 48 degC by Western blot based assay; type: ADME, cell-based; conditions: mda-mb-231, 25 µM
How it was run: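 MDA-MB-231 cells dosed at 25 μM or with 0.25% DMSO for 5 h, heated at a fixed 48 °C and lysed. Soluble Pin1 measured by Western blot in biological quadruplicates.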

[10] = system: PC-3; test: Antiproliferative activity in human PC-3 cells after 72 hrs by ATP-Glo assay; type: functional, cell-based
How it was run: (§2)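 PC3 cells grown to higher confluence, compound exposure 72 h. Proliferation read by ATP-Glo luminescence or by MTT.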

[11] = system: PC-3; test: Antiproliferative activity in human PC-3 cells after 72 hrs by MTT assay; type: functional, cell-based; how it was run: as §2

Sequence of Peptidyl-prolyl cis-trans isomerase NIMA-interacting 1 (Q13526 whole entry, the tested form may be a part): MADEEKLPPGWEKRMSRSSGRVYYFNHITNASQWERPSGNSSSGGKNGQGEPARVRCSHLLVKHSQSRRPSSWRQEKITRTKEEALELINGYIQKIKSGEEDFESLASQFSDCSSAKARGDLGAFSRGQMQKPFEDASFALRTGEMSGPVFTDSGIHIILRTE

CCOC(=O)CNP(=O)(OC[C@H](Cc1ccccc1)NC(=O)c1cc2ccccc2s1)Oc1ccccc1 (some centres undefined)
IC50 [1]: > 10 µM | inhibition [2]: inactive

CCOC(=O)CNP(=O)(OC[C@@H](Cc1ccccc1)NC(=O)c1cc2ccccc2s1)Oc1ccccc1 (some centres undefined)
IC50 [1]: > 10 µM | logP [3]: 0.27 | Drug metabolism [4]: Metabolite_Detected | Drug metabolism [5]: Metabolite_Notdetected | Drug metabolism [6]: Metabolite_Detected | Drug metabolism [7]: Metabolite_Detected | Drug metabolism [8]: Metabolite_Notdetected | inhibition [2]: Active | Drug metabolism [9]: Metabolite_Detected | Activity [10]: inactive | Activity [11]: inactive

O=C(N[C@@H](COP(=O)(O)O)Cc1ccccc1)c1cc2ccccc2s1
logP [3]: < -4.6
